# Results collected from several papers.
# Each line is one published result; the experiments were not run side by side.
# Sialidase-2: Sialidase-2 (Homo sapiens, UniProt Q9Y3R4)
# ACHE: Acetylcholinesterase (ACHE, Homo sapiens, UniProt P22303)
# FABP4: Fatty acid-binding protein, adipocyte (FABP4, Homo sapiens, UniProt P15090)
SMILES,target,assay,setting,IC50 [µM]
CCN[C@H]1[C@H]([C@H](O)[C@H](O)CO)OC(C(=O)O)=C[C@@H]1O,Sialidase-2,"enzyme activity, inhibitor",,> 500
COc1ccc(CCCCC(=O)C(F)(F)C(F)(F)F)cc1,"Phospholipase A2 group V (PLA2G5, Homo sapiens, UniProt P39877)","enzyme activity, inhibitor",,44.5
CC(C)(C)NC(=O)N[C@H]1[C@H]([C@H](O)[C@H](O)CO)OC(C(=O)O)=C[C@@H]1O,Sialidase-2,"enzyme activity, inhibitor",,> 500
CC(=O)c1c(C)c2cnc(Nc3ccc(C4CCN(CCS(C)(=O)=O)CC4)cn3)nc2n(C2CCCC2)c1=O,"Cyclin-dependent kinase 9 (CDK9, Homo sapiens, UniProt P50750)","enzyme activity, inhibitor, mobility shift",,> 0.75
CCc1ccccc1C=Nc1ccc(SCc2cc(=O)c(O)co2)cc1,ACHE,"enzyme activity, inhibitor, Ellman",,5.38
O=C(O)C(F)(F)C(F)(F)C(F)(F)C(F)(F)C(F)(F)C(F)(F)C(F)(F)C(F)(F)C(F)(F)C(F)(F)F,FABP4,"ligand displacement, fluorescence",pH 7.5,2.92
CCCCCC(=O)N[C@H]1[C@H]([C@H](O)[C@H](O)CO)OC(C(=O)O)=C[C@@H]1O,Sialidase-2,"enzyme activity, inhibitor",,8
O=C(O)C(F)(F)C(F)(F)C(F)(F)C(F)(F)C(F)(F)C(F)(F)F,FABP4,"ligand displacement, fluorescence",pH 7.5,11
O=C(O)C1=C[C@H](O)[C@@H](n2cc(-c3ccc(-c4ccccc4)cc3)nn2)[C@H]([C@H](O)[C@H](O)CO)O1,Sialidase-2,"enzyme activity, inhibitor",,270
O=C(O)C(F)(F)C(F)(F)C(F)(F)C(F)(F)C(F)(F)C(F)(F)C(F)(F)F,FABP4,"ligand displacement, fluorescence",pH 7.5,4.67
Cn1cc2cc(C(F)(F)c3nnc4ccc(-c5cnn(C6CC6)c5)nn34)c(F)cc2n1,"Proto-oncogene tyrosine-protein kinase Src (SRC, Homo sapiens, UniProt P12931)","enzyme activity, inhibitor, ADP detection",,> 1
CC(C)CCN[C@H]1[C@H]([C@H](O)[C@H](O)CO)OC(C(=O)O)=C[C@@H]1O,Sialidase-2,"enzyme activity, inhibitor",,70
COc1ccc(C=Nc2ccc(SCc3cc(=O)c(O)co3)cc2)cc1,ACHE,"enzyme activity, inhibitor, Ellman",,20.5
COc1cc(-c2nc3ccccc3s2)cc(NC(C)=O)c1OCC(=O)NCC(=O)O,ACHE,"enzyme activity, inhibitor, Ellman",,> 298
O=c1cc(-c2ccc(O)c(O)c2)oc2cc(O)cc(O)c12,"Dipeptidyl peptidase 4 (DPP4, Homo sapiens, UniProt P27487)","enzyme activity, inhibitor, fluorescence",,48
O=c1cc(CSc2ccc(N=Cc3ccccc3Cl)cc2)occ1O,ACHE,"enzyme activity, inhibitor, Ellman",,2.33
CN(C(=O)CC(C)(C)C)[C@H]1[C@H]([C@H](O)[C@H](O)CO)OC(C(=O)O)=C[C@@H]1O,Sialidase-2,"enzyme activity, inhibitor",,50
O=c1cc(CSc2ccc(N=Cc3ccccc3[N+](=O)[O-])cc2)occ1O,ACHE,"enzyme activity, inhibitor, Ellman",,5.13
CCCCCc1cn([C@H]2[C@H]([C@H](O)[C@H](O)CO)OC(C(=O)O)=C[C@@H]2O)nn1,Sialidase-2,"enzyme activity, inhibitor",,> 500
Cc1ccc(C=Nc2ccc(SCc3cc(=O)c(O)co3)cc2)cc1,ACHE,"enzyme activity, inhibitor, Ellman",,6.53
COc1cc(-c2nc3ccccc3s2)cc(NC(C)=O)c1OCC(=O)N[C@@H](CC(C)C)C(=O)O,ACHE,"enzyme activity, inhibitor, Ellman",,> 264
